Results published in ChEMBL document CHEMBL1123810, “Synthesis and cardiotonic activity of a series of substituted 4-alkyl-2(1H)-quinazolinones” (J Med Chem, 1987).

System: Canis familiaris
Assay: Effect on arterial blood pressure (MAP) in anesthetized open-chest dogs at 8.75 mg/kg intravenous dose
Assay type: functional, Canis lupus familiaris
Conditions: not given
Outline: (§1)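 Pentobarbital-anesthetized (45 mg/kg i.p.), ventilated mongrel dogs, open chest. MAP came from a femoral artery cannula, HR from a cardiotachometer triggered by the pressure pulse, and CF from a right-ventricle strain gauge. Compound in 10% DMF/saline or as the HCl salt in saline was infused iv in 3–4 stepwise rising doses, each over 5 min. Responses are % change from predrug control at the maximum dose given.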

SMILES | Change [%]
COc1cc2nc(O)nc(C(C)C)c2cc1OC | -27
Cc1nc(O)nc2ccc(Cl)cc12 | -21
COc1cc(OC)c2nc(O)nc(C)c2c1 | -6
COc1cc(OC)c2c(C)nc(O)nc2c1 | -40
Br.Cc1nc(O)nc2ccc(O)c(O)c12 | 8
COc1ccc(OC)c2c(C)nc(O)nc12 | -6
Cc1nc(O)nc2ccc(N(C)C)cc12 | -23
Cc1nc(O)nc2ccccc12 | -8
COc1cc2nc(O)nc(C)c2cc1OC | -35
Cc1nc(O)nc2cc(Cl)c(Cl)cc12 | 1
Cc1nc(O)nc2cc3c(cc12)OCO3 | 1
COc1cc2nc(O)nc(C(F)(F)F)c2cc1OC | -15

System: Canis familiaris
Assay: Effect on heart rate (HR) in anesthetized open-chest dogs at 3.75 mg/kg intravenous dose
Assay type: functional, Canis lupus familiaris
Conditions: not given
Outline: as §1

SMILES | Change [%]
Cc1nc(O)nc2ccc(N3CCCCC3)cc12 | 35
COc1ccc2nc(O)nc(C)c2c1 | 18

System: Canis familiaris
Assay: Effect on heart rate (HR) in anesthetized open-chest dogs at 8.75 mg/kg intravenous dose
Assay type: functional, Canis lupus familiaris
Conditions: not given
Outline: as §1

SMILES | Change [%]
COc1cc2nc(O)nc(C(C)C)c2cc1OC | 21
Cc1nc(O)nc2ccc(Cl)cc12 | 33
COc1cc(OC)c2nc(O)nc(C)c2c1 | 13
COc1cc(OC)c2c(C)nc(O)nc2c1 | 25
Br.Cc1nc(O)nc2ccc(O)c(O)c12 | 0
COc1ccc(OC)c2c(C)nc(O)nc12 | 13
Cc1nc(O)nc2ccc(N(C)C)cc12 | 23
Cc1nc(O)nc2ccccc12 | 16
COc1cc2nc(O)nc(C)c2cc1OC | 19
Cc1nc(O)nc2cc(Cl)c(Cl)cc12 | 2
Cc1nc(O)nc2cc3c(cc12)OCO3 | 10
COc1cc2nc(O)nc(C(F)(F)F)c2cc1OC | 0

System: Canis familiaris
Assay: 50% increase in myocardial contractile force (CF) above control in anesthetized open-chest dogs at 3.75 mg/kg intravenous dose
Assay type: functional
Conditions: Canis lupus familiaris, Myocardium
Outline: (§2)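 Anesthetized (pentobarbital 45 mg/kg i.p.), artificially respired mongrel dogs with right thoracotomy. Contractile force was read by a strain gauge on the right ventricle. Compound was given in 10% DMF in saline, or as the HCl salt in saline, by femoral vein infusion in 3–4 stepwise increasing doses, each over 5 min. ED50 (mg/kg iv) is the dose giving a 50% CF rise over control, taken from 3–4 point dose–response curves by graphic estimation (n = 1, 2 dogs) or linear regression (n ≥ 3).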

SMILES | ED50 [mg/kg]
Cc1nc(O)nc2ccc(N3CCCCC3)cc12 | 1.13
COc1ccc2nc(O)nc(C)c2c1 | 1.32

System: Canis familiaris
Assay: Effect on myocardial contractile force (CF) in anesthetized open-chest dogs at 3.75 mg/kg intravenous dose
Assay type: functional, Canis lupus familiaris, Myocardium
Conditions: not given
Outline: as §1

SMILES | Change [%]
Cc1nc(O)nc2ccc(N3CCCCC3)cc12 | 116
COc1ccc2nc(O)nc(C)c2c1 | 111

System: Canis familiaris
Assay: Effect on myocardial contractile force (CF) in anesthetized open-chest dogs at 8.75 mg/kg intravenous dose
Assay type: functional, Canis lupus familiaris, Myocardium
Conditions: not given
Outline: as §1

SMILES | Change [%]
COc1cc2nc(O)nc(C(C)C)c2cc1OC | 112
Cc1nc(O)nc2ccc(Cl)cc12 | 85
COc1cc(OC)c2nc(O)nc(C)c2c1 | 60
COc1cc(OC)c2c(C)nc(O)nc2c1 | 97
Br.Cc1nc(O)nc2ccc(O)c(O)c12 | 39
COc1ccc(OC)c2c(C)nc(O)nc12 | 54
Cc1nc(O)nc2ccc(N(C)C)cc12 | 90
Cc1nc(O)nc2ccccc12 | 93
COc1cc2nc(O)nc(C)c2cc1OC | 90
Cc1nc(O)nc2cc(Cl)c(Cl)cc12 | 10
Cc1nc(O)nc2cc3c(cc12)OCO3 | 66
COc1cc2nc(O)nc(C(F)(F)F)c2cc1OC | 23

System: Canis familiaris
Assay: Effect on arterial blood pressure (MAP) in anesthetized open-chest dogs at 3.75 mg/kg intravenous dose
Assay type: functional, Canis lupus familiaris
Conditions: not given
Outline: as §1

SMILES | Change [%]
Cc1nc(O)nc2ccc(N3CCCCC3)cc12 | -21
COc1ccc2nc(O)nc(C)c2c1 | -10

System: Canis familiaris
Assay: Effect that produces a 50% increase in myocardial contractile force (CF) above control in anesthetized open-chest dogs at 8.75 mg/kg intravenous dose
Assay type: functional
Conditions: Canis lupus familiaris, Myocardium
Outline: as §2

SMILES | ED50 [mg/kg]
COc1cc2nc(O)nc(C(C)C)c2cc1OC | 1.39
Cc1nc(O)nc2ccc(Cl)cc12 | 1.8
COc1cc(OC)c2nc(O)nc(C)c2c1 | 7.45
COc1cc(OC)c2c(C)nc(O)nc2c1 | 2.08
Br.Cc1nc(O)nc2ccc(O)c(O)c12 | > 8.75
Cc1nc(O)nc2ccc(N(C)C)cc12 | 1.2
Cc1nc(O)nc2ccccc12 | 3.45
COc1cc2nc(O)nc(C)c2cc1OC | 2.42
Cc1nc(O)nc2cc(Cl)c(Cl)cc12 | > 8.75
Cc1nc(O)nc2cc3c(cc12)OCO3 | 5.65
COc1cc2nc(O)nc(C(F)(F)F)c2cc1OC | > 8.75

Molecular target: Phosphodiesterase 3 (Canis familiaris)
Assay: Inhibitory activity against canine cardiac fraction III cyclic AMP phosphodiesterase (PDE III)
Conditions: not given

SMILES | IC50 [µM]
COc1cc2nc(O)nc(C(C)C)c2cc1OC | 43
COc1cc(OC)c2nc(O)nc(C)c2c1 | 190
COc1cc(OC)c2c(C)nc(O)nc2c1 | 25
Br.Cc1nc(O)nc2ccc(O)c(O)c12 | 18
COc1ccc(OC)c2c(C)nc(O)nc12 | 129
Cc1nc(O)nc2ccc(N(C)C)cc12 | 38
Cc1nc(O)nc2ccccc12 | 138
COc1cc2nc(O)nc(C)c2cc1OC | 100
COc1cc2nc(O)nc(C(F)(F)F)c2cc1OC | 100
